pIC50: −log10 of the molar value.
What was measured:
Rattus norvegicus [1] = species on record: Rattus norvegicus; test: Myorelaxant activity as percentage residual contractile activity in rat uterus at 50 uM concentration.; format: functional
In short: (§1)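 Uterus from fed Wistar rats (150–200 g) pretreated the day before with diethylstilboestrol dipropionate i.m. Tissue superfused at 37 °C. Contractions induced by 20 mU oxytocin injections at 10 min intervals, scored as AUC. Baseline (100%) is the mean of the last three constant responses. Each drug concentration tested with at least three injections; mean AUC expressed as percent of the drug-free response.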

Rattus norvegicus [2] = species on record: Rattus norvegicus; test: In vitro inhibition of 30 mM KCl-induced contraction of rat aorta rings.; format: functional
Rattus norvegicus [3] = species on record: Rattus norvegicus; test: Percentage residual insulin secretion at 10 uM dose from pancreatic islets incubated in the presence of 16.7 mM glucose; format: functional
In short: (§2)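 Islets from fed Wistar rats (180–220 g), groups of 10, preincubated 30 min at 37 °C in salt medium with 2.8 mM glucose and 0.5% dialyzed albumin under O2/CO2. Then incubated 90 min at 37 °C with 16.7 mM glucose plus drug. Insulin measured by radioimmunoassay against a rat insulin standard; reported as percentage residual release.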

Cavia porcellus = species on record: Cavia porcellus; test: In vitro inhibition electrically stimulated guinea pig ileum segment contraction.; format: functional
In short: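 Coaxial electrical stimulation with rectangular pulses (0.5 ms, 0.1 Hz, 5–25 V); isometric contraction recording. Drugs added at increasing concentrations until maximal effect.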

Rattus norvegicus [4] = species on record: Rattus norvegicus; test: Myorelaxant activity as percentage residual contractile activity in rat uterus at 10 uM concentration.; format: functional; in short: as §1
Rattus norvegicus [5] = species on record: Rattus norvegicus; test: In vitro percentage residual insulin secretion at 50 uM dose from rat pancreatic islets incubated in the presence of 16.7 mM glucose.; format: functional; in short: as §2
Rattus norvegicus [6] = species on record: Rattus norvegicus; test: Percentage residual insulin secretion at 1 uM dose from pancreatic islets incubated in the presence of 16.7 mM glucose; format: functional; in short: as §2
Rattus norvegicus [7] = species on record: Rattus norvegicus; test: Myorelaxant activity in rat aorta in the presence 80 mM KCL.; format: functional
In short: (§3)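 Endothelium-denuded transverse aortic rings (3–4 mm) from fed Wistar rats (250–300 g) held under 2 g tension in Krebs-bicarbonate at 37 °C, 95% O2/5% CO2. After 60 min equilibration, contracted with 30 mM or 80 mM KCl; drugs added cumulatively to maximal relaxation, with or without glibenclamide throughout (1 or 10 μM).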

[8] = Myorelaxant activity in rat aorta with 10 uM glibenclamide and 30 mM KCL; format: functional, tissue-based; in short: as §3
[9] = Myorelaxant activity in rat aorta with 1 uM glibenclamide and 30 mM KCL; format: functional, tissue-based; in short: as §3

Row | Structure (SMILES) | pIC50 (Rattus norvegicus [2]) | pIC50 (Cavia porcellus) | pIC50 (Rattus norvegicus [7]) | pIC50 [8] | pIC50 [9] | Activity (Rattus norvegicus [1]) [%] | Secretion (Rattus norvegicus [3]) [%] | Activity (Rattus norvegicus [4]) [%] | Secretion (Rattus norvegicus [5]) [%] | Secretion (Rattus norvegicus [6]) [%]
1 | CC(Nc1nc(O)c2ccccc2n1)C(C)(C)C (configuration not stated) | 4.91 |  |  |  |  |  |  |  | 50.9 | 
2 | CC(C)C(C)NC1=NS(=O)(=O)c2cnccc2N1 (configuration not stated) | 3.81 | < 3.52 |  |  |  |  | 26.8 |  | 7.1 | 70.5
3 | CC(C)Nc1nc(O)c2ccccc2n1 | 4.17 |  |  |  |  |  |  |  | 45.6 | 
4 | CCC(C)Nc1nc(O)c2cc(Cl)ccc2n1 (configuration not stated) | 4.86 | 4.35 |  |  |  |  | 53.2 |  | 6 | 84.9
5 | CC(C)Nc1nc(O)c2cc(Cl)ccc2n1 | 4.76 | 4.13 | 4.46 |  |  | 61 | 55.1 | 78.7 | 6.6 | 80.7
6 | CC(C)C(C)Nc1nc(O)c2cc(Cl)ccc2n1 (configuration not stated) | 4.79 | 4.23 |  |  |  |  | 61.9 |  | 10.2 | 81.3
7 | Oc1nc(NCc2ccccc2)nc2ccc(Cl)cc12 |  | 4.88 |  |  |  | 98.1 |  | 94.8 | 82.5 | 
8 | CC(C)Nc1nc(O)c2cc(I)ccc2n1 | 4.92 | 4.36 | 4.43 | 4.33 | 4.43 | 41 | 90.9 | 77.6 | 12.2 | 93.7
9 | CCC(C)Nc1nc(O)c2cc(I)ccc2n1 (configuration not stated) | 5.05 | 4.63 |  |  |  |  | 77.5 |  | 11.2 | 94.9
10 | Oc1nc(NCc2ccccc2)nc2ccccc12 | 4.36 |  |  |  |  | 47.4 |  | 97.2 | 61.8 | 
11 | CC1=Nc2ccc(Cl)cc2S(=O)(=O)N1 [DIAZOXIDE] | 4.71 | < 3.52 | < 3.52 | 3.79 | 4.07 | 76.3 | 70 | 93.8 | 28.8 | 78.9

The remaining compounds from weak to strong by pIC50 (Rattus norvegicus [2]), led by results:

Row | pIC50 (Rattus norvegicus [2]) | pIC50 (Cavia porcellus) | pIC50 (Rattus norvegicus [7]) | pIC50 [8] | pIC50 [9] | Structure (SMILES) | Activity (Rattus norvegicus [1]) [%] | Secretion (Rattus norvegicus [3]) [%] | Activity (Rattus norvegicus [4]) [%] | Secretion (Rattus norvegicus [5]) [%] | Secretion (Rattus norvegicus [6]) [%]
12 | 5.12 |  |  |  |  | Oc1nc(NCc2ccccc2)nc2ccc(Br)cc12 | 76.6 |  | 76.8 | 75.7 | 
13 | 5.25 | 5.09 | 4.74 | < 4.52 | < 4.52 | C[C@@H](Nc1nc(O)c2cc(Cl)ccc2n1)C1CCCCC1 | 90.7 | 62.1 | 108 | 16.5 | 
14 | 5.39 | 4.52 |  |  |  | CC(C)C(C)Nc1nc(O)c2cc(I)ccc2n1 (configuration not stated) |  | 87.7 |  | 30.6 | 94.7
15 | 5.41 | 4.59 |  |  |  | Oc1nc(NCC2CCCCC2)nc2ccc(I)cc12 | 97.9 | 65.4 | 96.8 | 10 | 
16 | 5.55 | 4.69 |  |  |  | C[C@@H](Nc1nc(O)c2cc(Cl)ccc2n1)c1ccccc1 | 46.5 |  | 120 | 35 | 
17 | 5.66 | 4.62 |  |  |  | Oc1nc(NCC2CCCCC2)nc2ccc(Cl)cc12 | 80.3 | 90.1 | 86 | 26.5 | 
18 | 5.68 | 4.82 |  |  |  | C[C@H](Nc1nc(O)c2cc(Cl)ccc2n1)C1CCCCC1 | 66.5 | 43.6 | 102 | 8.9 | 
19 | 5.77 | 4.88 |  |  |  | C[C@H](Nc1nc(O)c2cc(Cl)ccc2n1)c1ccccc1 | 44.9 | 76.9 | 92.4 | 12.9 | 
20 | 5.85 | 5.06 |  |  |  | Oc1nc(NCc2ccccc2)nc2ccc(I)cc12 | 106 |  | 106 | 82.8 | 
21 | 6.30 | 5.04 | 4.80 | 4.37 | 4.98 | CC(N/C(=N\C#N)Nc1ccncc1)C(C)(C)C (configuration not stated) [PINACIDIL ANHYDROUS] | 35.5 | 96 | 58.1 | 92.1 | 97.8
